Reference: ChEMBL document CHEMBL4842360, “Discovery of a Bicyclic Peptidyl Pan-Ras Inhibitor” (J Med Chem, 2021)
Numbered stars: 1 amine (or outer) side, 2 acyl side, 3 side chain; on linkers, the order of the positions; unused ones are H or OH. Bridge positions count the residues as written; N and C are the ends. Square brackets hold non-standard residues; d marks the D form. Peptide text beside a SMILES is read from it. Trimesoyl = O=C(c1cc(C(=O)[*:2])cc(C(=O)[*:3])c1)[*:1]; Phe(4-F) = N[C@@H](Cc1ccc(F)cc1)C(=O)O; 2Nal = N[C@@H](Cc1ccc2ccccc2c1)C(=O)O; d2Nal = N[C@H](Cc1ccc2ccccc2c1)C(=O)O; X1 = CCCCCCC[C@H](N[*:1])C(=O)[*:2]; Phg = N[C@H](C(=O)O)c1ccccc1; dNle = CCCC[C@@H](N)C(=O)O; Nle = CCCC[C@H](N)C(=O)O; Orn = NCCC[C@H](N)C(=O)O; Dap = NC[C@H](N)C(=O)O; X2 = C(C[*:1])C[*:2]; βAla = NCCC(=O)O

Columns and labels:
[1] = Drug localization in cytosol of human HeLa cells assessed as mean fluorescence intensity at 5 uM incubated for 2 hrs by flow cytometry relative to relative to extracellular concentration; type: ADME, subcellular
NCI-H1299 [2] = test: Induction of apoptosis in human NCI-H1299 cells by MTT assay; type: functional, cell-based
GTPase KRas [3] = target: T1, GTPase KRas (Homo sapiens, UniProt P01116, G12V); test: Inhibition of GPPNP bound KRAS G12V mutant (unknown origin) assessed as reduction in KRAS/GST-fused Raf RBD interaction incubated for 2 hrs by HTRF assay
NCI-H1299 [4] = test: Induction of apoptosis in human NCI-H1299 cells incubated for 24 hrs by MTT assay; type: functional, cell-based; details: NCI-H1299, 24 h
NCI-H358 [5] = test: Antiproliferative activity against human NCI-H358 cells incubated for 96 hrs by MTT assay; type: functional, cell-based; details: Homo sapiens, NCI-H358, 96 h; read-out: EC50
Outline: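 H358 cells at 5,000/well, grown overnight, treated with serially diluted peptide (0–40 μM) in 10% FBS medium for 96 h at 37 °C. MTT added for 4 h, formazan solubilized overnight in SDS-HCl, absorbance read at 570 nm.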

GTPase KRas [6] = target: GTPase KRas (Homo sapiens, UniProt P01116, G12D); test: Binding affinity to recombinant human KRAS G12D mutant incubated for 0.5 hrs by ELISA
PANC-1 = test: Antitumor activity against human PANC-1 cells xenografted in BALB/c mouse assessed as inhibition of cell growth at 40 mg/kg, iv administered once every 2 days for 4 weeks; type: functional; details: PANC-1, iv, 672 h, read-out: GI
NCI-H358 [7] = test: Antiproliferative activity against human NCI-H358 cells incubated for 96 hrs by Celltiter-Glo assay; type: functional, cell-based; details: Homo sapiens, NCI-H358, 96 h; read-out: EC50
GTPase KRas [8] = target: T1, GTPase KRas; test: biochemical

T1 sequence (P01116 whole entry G12V, the tested form may be a part): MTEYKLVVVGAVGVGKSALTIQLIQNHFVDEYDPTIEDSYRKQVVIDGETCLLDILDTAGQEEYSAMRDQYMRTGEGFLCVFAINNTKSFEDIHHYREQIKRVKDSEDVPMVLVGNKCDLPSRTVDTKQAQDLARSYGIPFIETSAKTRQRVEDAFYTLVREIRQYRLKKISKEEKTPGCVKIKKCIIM
Sequence of GTPase KRas (Homo sapiens, UniProt P01116, G12D) (P01116 whole entry G12D): as the sequence (P01116 whole entry G12V, the tested form may be a part) above, with V12D counted along it

SMILES: C[C@@H]1NC(=O)[C@@H](Cc2ccccc2)NC(=O)[C@@H]2CCCCNC(=O)c3cc(cc(c3)C(=O)N[C@H](Cc3ccc4ccccc4c3)C(=O)N[C@@H](CO)C(=O)N[C@@H](CCC(N)=O)C(=O)N[C@H](Cc3ccc4ccccc4c3)C(=O)N[C@@H](c3ccccc3)C(=O)N2)C(=O)NC[C@@H](C(=O)N[C@@H](CCCN)C(=O)N[C@H](CCCNC(=N)N)C(=O)N[C@@H](Cc2ccc(F)cc2)C(=O)N[C@H](C)C(=O)N[C@@H](CCCCN)C(N)=O)NC(=O)[C@H](CCCNC(=N)N)NC(=O)[C@@H](CCCNC(=N)N)NC1=O ([d2Nal]SQ[d2Nal][Phg]K[dF]A[dR]R[Dap][Orn][dR][Phe(4-F)][dA]K-NH2; linker N-6-11 via Trimesoyl)
- Drug uptake [1]: Active

SMILES: CCCC[C@H]1NC(=O)[C@H](Cc2ccc(F)cc2)NC(=O)[C@H](CCCNC(=N)N)NC(=O)[C@@H](Cc2ccc3ccccc3c2)NC(=O)[C@H](CCCNC(=N)N)NC(=O)[C@H](CCCNC(=N)N)NC(=O)[C@H](CCCNC(=N)N)NC(=O)[C@@H](C)NC(=O)[C@H]([C@@H](C)O)NC(=O)[C@H](Cc2c[nH]c3ccccc23)NC(=O)[C@H](CCC(N)=O)NC1=O (cyclo(WT[dA]RRR[d2Nal]R[Phe(4-F)][dNle]Q))
- EC50 (NCI-H1299 [2]): 3 µM

SMILES: CC[C@@H](C)[C@@H]1NC(=O)[C@H](Cc2cn(CCc3c(C)[nH]c4cc(Cl)cc(Cl)c34)nn2)NC(=O)[C@@H](CC(N)=O)NC(=O)[C@H](CCCNC(=N)N)NC(=O)[C@H](Cc2ccccc2)NC(=O)[C@@H](CC(C)C)NC(=O)[C@@H](C)NC(=O)c2cc3cc(c2)C(=O)NC[C@@H](C(N)=O)NC(=O)[C@H](CCCNC(=N)N)NC(=O)[C@H](CCCNC(=N)N)NC(=O)[C@H](CCCNC(=N)N)NC(=O)[C@H](CCCNC(=N)N)NC(=O)[C@H](Cc2ccc4ccccc4c2)NC(=O)[C@H](Cc2ccccc2)NC(=O)C(CCCCNC3=O)NC(=O)[C@H](CC(=O)O)NC1=O (some centres not stated)
- IC50 (GTPase KRas [3]): 3.4 µM
- EC50 (NCI-H1299 [4]): 8 µM

SMILES: N=C(N)NCCC[C@@H]1NC(=O)[C@H](Cc2ccc3ccccc3c2)NC(=O)[C@@H](Cc2ccccc2)NC(=O)[C@H](Cc2ccccc2)NC(=O)[C@H](CCC(N)=O)NC(=O)[C@@H](CCCNC(=N)N)NC(=O)[C@H](CCCNC(=N)N)NC(=O)[C@@H](CCCNC(=N)N)NC1=O (cyclo([2Nal]R[dR]R[dR]QF[dF]))
- Drug uptake [1]: 120%

SMILES: C[C@@H]1NC(=O)[C@@H](Cc2ccccc2)NC(=O)[C@@H]2CCCCNC(=O)c3cc(cc(c3)C(=O)N[C@H](Cc3ccc4ccccc4c3)C(=O)N[C@@H](CO)C(=O)N[C@@H](CCC(N)=O)C(=O)N[C@H](Cc3ccc4ccccc4c3)C(=O)N[C@@H](c3ccccc3)C(=O)N2)C(=O)NC[C@@H](C(=O)N[C@@H](CCN)CC(=O)N[C@H](CCCNC(=N)N)C(=O)N[C@@H](Cc2ccc(F)cc2)C(=O)N[C@H](C)C(=O)N[C@@H](CCCCN)C(N)=O)NC(=O)[C@H](CCCNC(=N)N)NC(=O)[C@@H](CCCNC(=N)N)NC1=O
- EC50 (NCI-H358 [5]): 17 µM

SMILES: CCCCCCC[C@@H]1NC(=O)[C@@H]2CSCCCSC[C@H](NC(=O)[C@H](Cc3c[nH]c4ccccc34)NC(=O)[C@@H]3CCCN3C(=O)[C@H](CC(=O)O)NC(=O)[C@H](Cc3ccc(F)cc3)NC(=O)[C@H](CO)NC1=O)C(=O)NCCC(=O)N1CCC[C@H]1C(=O)N[C@@H](CCCC)C(=O)N2 (cyclo(C[X1]S[Phe(4-F)]DPWC[βAla]P[Nle]); linker 1-8 via X2)
- Kd (GTPase KRas [6]): 0.022 µM
- inhibition in vivo at 40 mg/kg (PANC-1): 65%

SMILES: C[C@@H]1NC(=O)[C@@H](Cc2ccccc2)NC(=O)[C@@H]2CCCCNC(=O)c3cc(cc(c3)C(=O)N[C@H](Cc3ccc4ccccc4c3)C(=O)N[C@@H](CO)C(=O)N[C@@H](CCC(N)=O)C(=O)N[C@H](Cc3ccc4ccccc4c3)C(=O)N[C@@H](c3ccccc3)C(=O)N2)C(=O)NC[C@@H](C(=O)NCCC(=O)NCCC(=O)NC(CCCCN)C(N)=O)NC(=O)[C@H](CCCNC(=N)N)NC(=O)[C@@H](CCCNC(=N)N)NC1=O (some centres not stated)
- EC50 (NCI-H358 [5]): 29 µM
- EC50 (NCI-H358 [7]): 22 µM
- Drug uptake [1]: Active
- Kd (GTPase KRas [8]): 0.14 µM
